Measurements from ChEMBL document CHEMBL4145644 (J Nat Prod, 2018).

Legend:
Staphylococcus aureus = assay: Antimicrobial activity against Staphylococcus aureus KB210 ATCC 6538p assessed as zone of inhibition at 1 ug/disc measured after 24 to 48 hrs by paper disc method; format: functional; details: read-out: IZ
In short: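 Nutrient agar (0.5% peptone, 0.5% meat extract, 0.8% agar, pH 7.0) inoculated at 0.2% with S. aureus ATCC 6538p. 6 mm filter discs impregnated with 10 μL compound solution were applied. Plates were incubated at 37 °C for 24 h and inhibition zones were measured.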

Bacillus spizizenii = assay: Antimicrobial activity against Bacillus subtilis KB211 ATCC 6633 assessed as zone of inhibition at 1 ug/disc measured after 24 to 48 hrs by paper disc method; format: functional; details: ATCC 6633 KB211, read-out: IZ
In short: (§1)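 Bacteria on nutrient agar (0.5% peptone, 0.5% meat extract, 0.8% agar, pH 7.0), 37 °C, 24 h. Inoculum 0.5% for B. subtilis, E. coli, K. pneumoniae, P. vulgaris; 0.2% for K. rhizophila. 6 mm discs carrying 10 μL compound solution. Zone of inhibition measured.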

Escherichia coli = assay: Antimicrobial activity against Escherichia coli KB213 NIHJ assessed as zone of inhibition at 1 ug/disc measured after 24 to 48 hrs by paper disc method; format: functional; details: read-out: IZ; in short: as §1
Kocuria rhizophila = assay: Antimicrobial activity against Kocuria rhizophila KB212 ATCC 9341 assessed as zone of inhibition at 1 ug/disc measured after 24 to 48 hrs by paper disc method; format: functional, Kocuria rhizophila DC2201; details: read-out: IZ; in short: as §1
Pseudomonas aeruginosa = assay: Antimicrobial activity against Pseudomonas aeruginosa KB359 NBRC 12582 assessed as zone of inhibition at 1 ug/disc measured after 24 to 48 hrs by paper disc method; format: functional; details: read-out: IZ
In short: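 Pseudomonas aeruginosa NBRC 12582 on nutrient agar (0.5% peptone, 0.5% meat extract, 0.8% agar, pH 7.0), 1.0% inoculation, 37 °C, 24 h. Discs (6 mm) impregnated with 10 μL compound solution placed on plate. Inhibition zones measured.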

[1] = test system: Mycolicibacterium smegmatis; assay: Antimicrobial activity against Mycobacterium smegmatis KB42 assessed as zone of inhibition at 1 ug/disc measured after 24 to 48 hrs by paper disc method; format: functional; details: read-out: IZ
Proteus vulgaris = assay: Antimicrobial activity against Proteus vulgaris KB127 NBRC 3167 assessed as zone of inhibition at 1 ug/disc measured after 24 to 48 hrs by paper disc method; format: functional; details: read-out: IZ; in short: as §1
Klebsiella pneumoniae = assay: Antimicrobial activity against Klebsiella pneumoniae KB214 ATCC 10031 assessed as zone of inhibition at 1 ug/disc measured after 24 to 48 hrs by paper disc method; format: functional; details: read-out: IZ
In short: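 Paper disc diffusion with 6 mm sterile filter discs, each loaded with 10 μL of compound solution and placed on nutrient agar (0.5% peptone, 0.5% meat extract, 0.8% agar, pH 7.0). Plates seeded with 0.5% inoculum and incubated at 37 °C for 24 h. Inhibition zone diameters measured after incubation.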

Xanthomonas campestris = assay: Antimicrobial activity against Xanthomonas campestris pv. oryzae KB88 assessed as zone of inhibition at 1 ug/disc measured after 24 to 48 hrs by paper disc method; format: functional; details: read-out: IZ
In short: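 Paper disc diffusion with 6 mm sterile filter discs, each loaded with 10 μL of compound solution and placed on nutrient agar (0.5% peptone, 0.5% meat extract, 0.8% agar, pH 7.0). Plates seeded with 1.0% inoculum and incubated at 27 °C for 24 h. Inhibition zone diameters measured after incubation.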

Saccharomyces cerevisiae [2] = assay: Antimicrobial activity against Saccharomyces cerevisiae harboring 12genedelta0HSR-iERG6 mutant assessed as zone of inhibition at 10 ug/disc measured after 24 to 48 hrs by paper disc method; format: functional; details: read-out: IZ
In short: (§2)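 Paper disc diffusion with 6 mm sterile filter discs, each loaded with 10 μL of compound solution and placed on agar plates. Plates incubated at 27 or 37 °C for 24−48 h, then inhibition zones measured.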

Mucor racemosus = assay: Antimicrobial activity against Mucor racemosus KF223 assessed as zone of inhibition at 10 ug/disc measured after 24 to 48 hrs by paper disc method; format: functional; details: read-out: IZ
Candida albicans = assay: Antimicrobial activity against Candida albicans KF1 ATCC 64548 assessed as zone of inhibition at 10 ug/disc measured after 24 to 48 hrs by paper disc method; format: functional; details: read-out: IZ
Saccharomyces cerevisiae [3] = assay: Antimicrobial activity against Saccharomyces cerevisiae BY4741 assessed as zone of inhibition at 10 ug/disc measured after 24 to 48 hrs by paper disc method; format: functional; details: read-out: IZ
In short: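 S. cerevisiae BY4741 spread on YPD agar (1% yeast extract, 2% peptone, 2% glucose, 1.5% agar) at 1% inoculation. Sterile 6 mm filter discs loaded with 10 μL compound solution were placed on the plates. Plates were incubated at 27 °C for 48 h, then inhibition zones were measured.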

Saccharomyces cerevisiae [4] = assay: Antimicrobial activity against Saccharomyces cerevisiae KF237 ATCC 9763 assessed as zone of inhibition at 10 ug/disc measured after 24 to 48 hrs by paper disc method; format: functional; details: read-out: IZ
Aspergillus niger = assay: Antimicrobial activity against Aspergillus niger KF103 ATCC 6275 assessed as zone of inhibition at 10 ug/disc measured after 24 to 48 hrs by paper disc method; format: functional; details: read-out: IZ
Saccharomyces cerevisiae [5] = assay: Antimicrobial activity against Saccharomyces cerevisiae BY25929 harboring yrr2/yrs1/pdr1/pdr3 deletion mutant assessed as zone of inhibition at 10 ug/disc measured after 24 to 48 hrs by paper disc method; format: functional; details: read-out: IZ; in short: as §2
Acholeplasma laidlawii = assay: Antimicrobial activity against Acholeplasma laidlawii KB174 PG8 assessed as zone of inhibition at 1 ug/disc measured after 24 to 48 hrs by paper disc method; format: functional; details: read-out: IZ

C[C@@H](O)[C@H]1C(=O)N2C(C(=O)O)=C(S[C@@H]3CN[C@H](C(=O)N(C)C)C3)[C@H](C)[C@H]12
zone of inhibition at 1 µg/disc (Staphylococcus aureus): 35.2 mm
zone of inhibition at 1 µg/disc (Bacillus spizizenii): 24.1 mm
zone of inhibition at 1 µg/disc (Escherichia coli): 31 mm
zone of inhibition at 1 µg/disc (Kocuria rhizophila): 38 mm
zone of inhibition at 1 µg/disc (Pseudomonas aeruginosa): 47.3 mm
zone of inhibition at 1 µg/disc [1]: 9.5 mm
zone of inhibition at 1 µg/disc (Proteus vulgaris): 37.8 mm
zone of inhibition at 1 µg/disc (Klebsiella pneumoniae): 27 mm
zone of inhibition at 1 µg/disc (Xanthomonas campestris): 31.6 mm

C[C@@H]1[C@H](O)[C@@H](C)/C=C/C=C/C=C/C=C/C=C/C=C/C=C/[C@H](O[C@@H]2O[C@H](C)[C@@H](O)[C@H](N)[C@@H]2O)C[C@@H]2O[C@](O)(C[C@@H](O)C[C@@H](O)[C@H](O)CC[C@@H](O)C[C@@H](O)CC(=O)O[C@H]1C)C[C@H](O)[C@H]2C(=O)O [AMPHOTERICIN B]
zone of inhibition at 10 µg/disc (Saccharomyces cerevisiae [2]): 9.8 mm
zone of inhibition at 10 µg/disc (Mucor racemosus): 15.1 mm
zone of inhibition at 10 µg/disc (Candida albicans): 13 mm
zone of inhibition at 10 µg/disc (Saccharomyces cerevisiae [3]): 8.2 mm
zone of inhibition at 10 µg/disc (Saccharomyces cerevisiae [4]): 14.5 mm
zone of inhibition at 10 µg/disc (Aspergillus niger): 16.1 mm
zone of inhibition at 10 µg/disc (Saccharomyces cerevisiae [5]): 11.7 mm

CC[C@H]1OC(=O)[C@H](C)[C@@H](O[C@H]2C[C@@](C)(OC)[C@@H](O)[C@H](C)O2)[C@H](C)[C@@H](O[C@@H]2O[C@H](C)C[C@H](N(C)C)[C@H]2O)[C@](C)(O)C[C@@H](C)C(=O)[C@H](C)[C@@H](O)[C@]1(C)O [ERYTHROMYCIN]
zone of inhibition at 1 µg/disc (Acholeplasma laidlawii): 28 mm
